{
  "source": "paper PMC5854750",
  "about": "(European Journal of Drug Metabolism and Pharmacokinetics, 2017)",
  "key": {"healthy male volunteers [1]": {"tested_on": "healthy male volunteers", "test": "Single-rising dose", "type": "in vivo, human"}, "[2]": {"settings": "cited from earlier work"}, "healthy male volunteers [3]": {"tested_on": "healthy male volunteers", "test": "BA/FE component: safety and tolerability", "type": "in vivo, human", "settings": "Part 2 (BA/FE), 25 mg, six of 11 subjects", "method_in_brief": "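Open-label, randomised three-way crossover in 12 healthy men (18–45 y, BMI 18.5–29.9 kg/m2). Each received single oral 25 mg doses: tablet fasted, tablet after a standardised high-fat, high-calorie meal, and 5-mg/mL solution fasted, in one of six sequences. Washout between periods was at least 14 days. Safety was monitored to Day 9 of each period, with spontaneous AEs recorded by onset, end time and intensity.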"}, "[4]": {"test": "Bioavailability/food effect", "type": "in vivo", "settings": "male, human, plasma, oral, 25 mg, Median t max", "method_in_brief": "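Healthy men (18–45 y, BMI 18.5–29.9 kg/m2) in a randomised crossover received single oral 25 mg doses as tablet fasted, tablet after a high-fat, high-calorie meal, or 5-mg/mL solution fasted. Washout was at least 14 days, and PK sampling ran to Day 9 per period. Plasma was assayed by validated LC-MS/MS over 1.00–1000 nM (linear calibration, 1/x² weighting, QC in K3-EDTA plasma). Adjusted gMean ratios are reported with 90% CI.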"}, "[5]": {"test": "SRD component: plasma and urine pharmacokinetics", "type": "in vivo, human"}},
  "data": [
    {"compound": "C[C@@H](Oc1ccc(S(C)(=O)=O)cc1C(=O)N1C[C@@H]2C[C@]2(c2cc(C(F)(F)F)on2)C1)C(F)(F)F", "note": "[BI 425809]", "values": [
      {"measurement": "Subjects with at least one AE assessed as related to treatment", "setting": "healthy male volunteers [1]; Part 1 (SRD), 27 of 72 subjects (includes placebo subjects)", "result": 37.5, "unit": "%"},
      {"measurement": "Changes from baseline of QTcF interval, QT interval or heart rate vs placebo", "setting": "healthy male volunteers [1]; Part 1, any of the doses tested", "result": "no statistically relevant differences"},
      {"measurement": "Colour discrimination and visual acuity tests", "setting": "healthy male volunteers [1]; SRD", "result": "no changes from baseline"},
      {"measurement": "Incidence of AEs", "setting": "healthy male volunteers [1]; SRD, 0.5-mg group", "result": 16.7, "unit": "%"},
      {"measurement": "Incidence of AEs", "setting": "healthy male volunteers [1]; SRD, 150-mg group", "result": 100, "unit": "%"},
      {"measurement": "Subjects with eye disorder AE (photopsia, blurred vision or chromatopsia)", "setting": "healthy male volunteers [1]; SRD, 150-mg group, n = 6", "result": "all six subjects"},
      {"measurement": "Subjects with at least one AE", "setting": "healthy male volunteers [1]; SRD, all BI 425809 doses 0.5–150 mg, 34/54 subjects", "result": 63.0, "unit": "%"},
      {"measurement": "Bond–Lader VAS scores of other items (calmness, contentment, external and internal perception)", "setting": "healthy male volunteers [1]; SRD, dose levels of 100 and 150 mg", "result": "increased"},
      {"measurement": "Bond and Lader VAS and Bowdle VAS scores for subjective feelings of sedation", "setting": "healthy male volunteers [1]; SRD, doses of 10 mg and greater", "result": "increase"},
      {"measurement": "Subjects with abnormalities on the Amsler grid test", "setting": "healthy male volunteers [1]; SRD, one each at 25 and 100 mg", "result": "two subjects"},
      {"measurement": "Maximally tolerated dose", "setting": "healthy male volunteers [1]; SRD, single oral dose, escalation terminated owing to dose-limiting AEs", "result": 150, "unit": "mg"},
      {"measurement": "ECG findings", "setting": "healthy male volunteers [1]; both parts", "result": "No clinically relevant abnormal findings"},
      {"measurement": "Neurological examination findings", "setting": "healthy male volunteers [1]; both parts", "result": "No clinically relevant abnormal findings"},
      {"measurement": "Subjects with at least one AE assessed as related to treatment", "setting": "healthy male volunteers [1]; both parts, 33/83 subjects (includes placebo subjects)", "result": 39.8, "unit": "%"},
      {"measurement": "Changes in laboratory parameters, hormone levels, haematology or vital signs", "setting": "healthy male volunteers [1]; either part of the study", "result": "no clinically relevant changes"},
      {"measurement": "Time to disappearance of headache", "setting": "healthy male volunteers [1]; first day of dosing", "result": "≤ 12", "unit": "h"},
      {"measurement": "Tolerability", "setting": "healthy male volunteers [1]; single dose, anticipated therapeutic dose range of 5–25 mg", "result": "generally well-tolerated"},
      {"measurement": "Biopharmaceutics Classification System class", "setting": "[2]", "result": "Class II"},
      {"measurement": "Permeability", "setting": "[2]", "result": "high"},
      {"measurement": "Subjects with at least one AE assessed as related to treatment", "setting": "healthy male volunteers [3]", "result": 54.5, "unit": "%"},
      {"measurement": "Tmax", "setting": "[4]; 25-mg solution, fasted", "result": 0.875, "unit": "h"},
      {"measurement": "Tmax", "setting": "[4]; 25-mg tablet, fasted", "result": 4, "unit": "h"},
      {"measurement": "Tmax", "setting": "[4]; 25-mg tablet, fed", "result": 1.77, "unit": "h"},
      {"measurement": "Fractional renal excretion", "setting": "[5]; SRD, similar across all dose groups", "result": 5, "unit": "%"},
      {"measurement": "Tmax", "setting": "[5]; male, human, plasma, oral", "result": "~45", "unit": "min"},
      {"measurement": "half-life", "setting": "[5]; male, human, plasma, oral", "result": "1950 to 2820", "unit": "min"}
    ]}
  ]
}
